Assay results gathered from unrelated publications.
Protocols differ between the studies behind these lines.
Target: Phosphatidylinositol 4-phosphate 3-kinase C2 domain-containing subunit beta (PIK3C2B, Homo sapiens, UniProt O00750)

| Compound | observed | mode | method | tested at | measurement | result |
| --- | --- | --- | --- | --- | --- | --- |
| C1=C/COCc2cc(ccc2OCCN2CCCC2)Nc2nccc(n2)-c2cccc(c2)COC/1 | binding |  |  | 0.1 µM | remaining binding | 87% |
| CN1CCN(C(=O)c2ccc(NC(=O)Nc3ccc(N(C)c4ccnc(Nc5ccc(CS(C)(=O)=O)cc5)n4)cc3)cc2)CC1 | binding |  |  | 1 µM | remaining binding | 100% |
| CC#CC(=O)N1CCC[C@H]1c1nc(-c2ccc(C(=O)Nc3ccccn3)cc2)c2c(N)nccn12 | enzyme activity | inhibitor |  | 1 µM | inhibition | 0% |
| N#Cc1ccc(NC(=O)Nc2ccccc2)cc1 | cell-free assay |  | competition with immobilised ligand | 25 µM | remaining binding | 79% |
| C#Cc1cnc(Nc2ccnc(CO)c2)nc1Nc1ccccc1S(C)(=O)=NC#N (centres unmarked) | cell-free assay |  |  | 1 µM | remaining signal | 100% |
| C=CC(=O)N1CCC([C@@H]2CCNc3c(C(N)=O)c(-c4ccc(Oc5ccccc5)cc4)nn32)CC1 | enzyme activity | inhibitor |  | 1 µM | inhibition | 0% |
| C[C@H]1CC[C@H](n2c3cnccc3c3cnc(Nc4ccc5c(n4)CCN(C(=O)CO)C5)nc32)CC1 | cell-free assay |  |  | 1 µM | remaining signal | 100% |
| CCCCC(=O)Nc1ccc(-c2ccc3ncn(CCC)c(=O)c3c2)cn1 | binding |  | competition with immobilised ligand | 0.5 µM | remaining binding | 100% |
